Measurements from ChEMBL document CHEMBL4402517, “Rational modification of Mannich base-type derivatives as novel antichagasic compounds: Synthesis, in vitro and in vivo evaluation” (Bioorg Med Chem, 2019).

Columns and labels:
[1] = Genotoxicity in Salmonella typhimurium TA1535 harboring pSK1002 assessed as survival at 0.016 mg/ml in absence of Sprague-Dawley rat liver S9 fraction metabolic activation by SOS/umu assay relative to control; format: toxicity; conditions: salmonella enterica subsp. enterica serovar typhimurium, read-out: Survival
Outline: (§1)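 Survival of S. typhimurium TA1535/pSK1002 exposed to a range of compound concentrations with or without S9 mix in 96-well format. Survival percentage measured as the cytotoxicity arm of the SOS/umu test. Concentrations with survival ≥80% are counted as non-cytotoxic.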

[2] = Genotoxicity in Salmonella typhimurium TA1535 harboring pSK1002 assessed as survival at 0.008 mg/ml in absence of Sprague-Dawley rat liver S9 fraction metabolic activation by SOS/umu assay relative to control; format: toxicity; conditions: salmonella enterica subsp. enterica serovar typhimurium, read-out: Survival; outline: as §1
[3] = Genotoxicity in Salmonella typhimurium TA1535 harboring pSK1002 assessed as survival at 0.001 mg/ml in absence of Sprague-Dawley rat liver S9 fraction metabolic activation by SOS/umu assay relative to control; format: toxicity; conditions: salmonella enterica subsp. enterica serovar typhimurium, read-out: Survival
Outline: (§2)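 Salmonella typhimurium TA1535/pSK1002 was exposed to compounds at several concentrations with or without S9 mix, and bacterial survival % was measured. β-galactosidase induction was measured colorimetrically with ONPG substrate. Genotoxicity was counted where IF ≥ 2 at ≥80% survival; runs were valid if positive controls reached IF ≥ 2.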

[4] = Genotoxicity in Salmonella typhimurium TA1535 harboring pSK1002 assessed as survival at 1 mg/ml in presence of Sprague-Dawley rat liver S9 fraction metabolic activation by SOS/umu assay relative to control; format: toxicity, subcellular; conditions: salmonella enterica subsp. enterica serovar typhimurium, read-out: Survival; outline: as §1
[5] = Genotoxicity in Salmonella typhimurium TA1535 harboring pSK1002 assessed as survival at 0.031 mg/ml in presence of Sprague-Dawley rat liver S9 fraction metabolic activation by SOS/umu assay relative to control; format: toxicity, subcellular; conditions: salmonella enterica subsp. enterica serovar typhimurium, read-out: Survival; outline: as §1
[6] = Genotoxicity in Salmonella typhimurium TA1535 harboring pSK1002 assessed as survival at 0.008 mg/ml in presence of Sprague-Dawley rat liver S9 fraction metabolic activation by SOS/umu assay relative to control; format: toxicity, subcellular; conditions: salmonella enterica subsp. enterica serovar typhimurium, read-out: Survival; outline: as §1
[7] = Genotoxicity in Salmonella typhimurium TA1535 harboring pSK1002 assessed as survival at 0.004 mg/ml in presence of Sprague-Dawley rat liver S9 fraction metabolic activation by SOS/umu assay relative to control; format: toxicity, subcellular; conditions: salmonella enterica subsp. enterica serovar typhimurium, read-out: Survival; outline: as §1
[8] = Genotoxicity in Salmonella typhimurium TA1535 harboring pSK1002 assessed as survival at 0.001 mg/ml in presence of Sprague-Dawley rat liver S9 fraction metabolic activation by SOS/umu assay relative to control; format: toxicity, subcellular; conditions: salmonella enterica subsp. enterica serovar typhimurium, read-out: Survival; outline: as §2
[9] = Genotoxicity in Salmonella typhimurium TA1535 harboring pSK1002 assessed as umu gene induction at 0.063 mg/ml in absence of Sprague-Dawley rat liver S9 fraction metabolic activation by SOS/umu assay relative to control; format: toxicity; conditions: salmonella enterica subsp. enterica serovar typhimurium, read-out: FC
Outline: (§3)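 umu induction in S. typhimurium TA1535/pSK1002, with or without S9 mix, in 96-well format. β-galactosidase read colorimetrically with ONPG substrate. Output given as relative units and induction factor (IF). The run is valid if positive controls reach IF ≥2. A compound counts as genotoxic at IF ≥2 at a concentration giving ≥80% bacterial survival.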

[10] = Genotoxicity in Salmonella typhimurium TA1535 harboring pSK1002 assessed as umu gene induction at 0.016 mg/ml in absence of Sprague-Dawley rat liver S9 fraction metabolic activation by SOS/umu assay relative to control; format: toxicity; conditions: salmonella enterica subsp. enterica serovar typhimurium, read-out: FC; outline: as §3
[11] = Genotoxicity in Salmonella typhimurium TA1535 harboring pSK1002 assessed as umu gene induction at 0.002 mg/ml in absence of Sprague-Dawley rat liver S9 fraction metabolic activation by SOS/umu assay relative to control; format: toxicity; conditions: salmonella enterica subsp. enterica serovar typhimurium, read-out: FC; outline: as §3
[12] = Genotoxicity in Salmonella typhimurium TA1535 harboring pSK1002 assessed as umu gene induction at 0.001 mg/ml in absence of Sprague-Dawley rat liver S9 fraction metabolic activation by SOS/umu assay relative to control; format: toxicity; conditions: salmonella enterica subsp. enterica serovar typhimurium, read-out: FC; outline: as §3
[13] = Genotoxicity in Salmonella typhimurium TA1535 harboring pSK1002 assessed as umu gene induction at 0.25 mg/ml in presence of Sprague-Dawley rat liver S9 fraction metabolic activation by SOS/umu assay relative to control; format: toxicity, subcellular; conditions: salmonella enterica subsp. enterica serovar typhimurium, read-out: FC; outline: as §3
[14] = Genotoxicity in Salmonella typhimurium TA1535 harboring pSK1002 assessed as umu gene induction at 0.125 mg/ml in presence of Sprague-Dawley rat liver S9 fraction metabolic activation by SOS/umu assay relative to control; format: toxicity, subcellular; conditions: salmonella enterica subsp. enterica serovar typhimurium, read-out: FC; outline: as §3
[15] = Genotoxicity in Salmonella typhimurium TA1535 harboring pSK1002 assessed as umu gene induction at 0.063 mg/ml in presence of Sprague-Dawley rat liver S9 fraction metabolic activation by SOS/umu assay relative to control; format: toxicity, subcellular; conditions: salmonella enterica subsp. enterica serovar typhimurium, read-out: FC; outline: as §3
Trypanosoma cruzi = assay: Antitrypanosomal activity against Trypanosoma cruzi MHOM/Pe/2011/Arequipa;DTU 5 bloodstream trypomastigotes infected in BALB/c mouse assessed as decrease in splenomegaly in chronic phase at 20 mg/kg/day, po administered for 5 consecutive days starting from day 70 post infection relative to untreated control; format: functional; design: scale not given: the % may be the effect or the level left
Outline: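 Female BALB/c mice (three per group) were infected i.p. with 5 × 10^5 Arequipa trypomastigotes and dosed orally at 20 mg/kg/day for 5 days in 5% DMSO/0.5% HPMC. Controls were uninfected and vehicle-only groups. At the end of the experiment spleens were weighed and expressed as % of body weight.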

[16] = (§4) Toxicity in BALB/c mouse infected with Trypanosoma cruzi MHOM/Pe/2011/Arequipa;DTU 5 bloodstream trypomastigote assessed as decrease in serum alkaline phosphatase level in acute phase at 20 mg/kg/day, po administered for 5 consecutive days starting from day 8 post infection and measured at day 14 post infection by biochemical analysis relative to control; format: organism-based; design: scale not given: the % may be the effect or the level left; conditions: in vivo
Outline: (§5)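 Female BALB/c mice (10–12 weeks, 14–20 g; groups of three) were infected i.p. with 5 × 10^5 Arequipa bloodstream trypomastigotes. Dosing was oral at 20 mg/kg/day for 5 days, from day 8 pi (acute) or day 70 pi (chronic), as a 2 mg/ml suspension in 5% DMSO/0.5% HPMC; controls received vehicle. Cyclophosphamide 200 mg/kg i.p. was given at day 80 pi. Serum was collected 2 days post-treatment and at necropsy by cardiac puncture and compared with infected untreated controls.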

[17] = as §4, with “as change” for “as decrease”, “serum lactate dehydrogenase” for “serum alkaline phosphatase”, “measured on” for “measured at”, “day 100” for “day 14”; format: organism-based; conditions: in vivo; outline: as §5
[18] = (§6) Toxicity in BALB/c mouse infected with Trypanosoma cruzi MHOM/Pe/2011/Arequipa;DTU 5 bloodstream trypomastigote assessed as decrease in serum urea level in chronic phase at 20 mg/kg/day, po administered for 5 consecutive days starting from day 70 post infection measured on day 100 post infection relative to control; format: organism-based; design: scale not given: the % may be the effect or the level left; conditions: in vivo; outline: as §5
[19] = as §6, with “total bilirubin” for “urea”; format: organism-based; design: scale not given: the % may be the effect or the level left; conditions: in vivo; outline: as §5
[20] = as §4, with “increase” for “decrease”, “total bilirubin” for “alkaline phosphatase”; format: organism-based; conditions: in vivo; outline: as §5
[21] = Genotoxicity in Salmonella typhimurium TA1535 harboring pSK1002 assessed as survival at 0.25 mg/ml in absence of Sprague-Dawley rat liver S9 fraction metabolic activation after by SOS/umu assay relative to control; format: toxicity; conditions: salmonella enterica subsp. enterica serovar typhimurium, read-out: Survival; outline: as §1
[22] = as §4, with “as change” for “as decrease”, “serum alanine aminotransferase” for “serum alkaline phosphatase”, “measured on” for “measured at”, “day 100” for “day 14”; format: organism-based; conditions: in vivo; outline: as §5

Row | Compound | viability at 0.016 mg/ml [1] | viability at 0.008 mg/ml [2] | viability at 0.001 mg/ml [3] | viability at 1 mg/ml [4] | viability at 0.031 mg/ml [5] | viability at 0.008 mg/ml [6] | viability at 0.004 mg/ml [7] | viability at 0.001 mg/ml [8] | fold induction at 0.063 mg/ml [9] | fold induction at 0.016 mg/ml [10] | fold induction at 0.002 mg/ml [11] | fold induction at 0.001 mg/ml [12] | fold induction at 0.25 mg/ml [13] | fold induction at 0.125 mg/ml [14] | fold induction at 0.063 mg/ml [15] | Activity (Trypanosoma cruzi) | Activity [16] | Activity [17] | Activity [18] | Activity [19] | other results
1 | O=C(CCN1CCN(c2ccc(Cl)cc2)CC1)c1ccc(O)cc1 | 130% | 128% | 104% | 213% | 102% | 109% | 108% | 106% | 0.71 | 0.66 | 0.78 | 0.83 | 0.63 | 0.84 | 0.87 | 81% | <= 10% | > 10% | <= 10% | <= 10% | Activity [20]: <= 10%; viability at 0.25 mg/ml [21]: 152%
2 | O=C(Cn1ccnc1[N+](=O)[O-])NCc1ccccc1 [BENZNIDAZOLE] | – | – | – | – | – | – | – | – | – | – | – | – | – | – | – | – | – | – | <= 30% | <= 10% | Activity [22]: > 10%
3 | O=C(CCN1CCN(c2ccc(C(F)(F)F)cc2)CC1)c1ccc(O)cc1 | 127% | 133% | 114% | 216% | 107% | 104% | 112% | 106% | 0.67 | 0.74 | 0.74 | 0.91 | 0.63 | 0.63 | 0.85 | 66% | <= 30% | > 10% | – | – | Activity [22]: > 10%; Activity [20]: > 40%; viability at 0.25 mg/ml [21]: 149%
